ChEMBL document CHEMBL5120910, “Small-Molecule Gankyrin Inhibition as a Therapeutic Strategy for Breast and Lung Cancer” (J Med Chem, 2022)
Active and inactive are the calls of the source. The calls are words filed in the database; no cut-off is given here.

What was measured:
A549 = test: Antiproliferative activity against human A549 cells assessed as cell growth inhibition measured after 72 hrs by MTT assay; assay type: functional, cell-based; conditions: A549, 72 h
In short: (§1)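 Cells seeded at 2.5 × 10^4 cells/well, allowed 24 h before dosing, then exposed to increasing concentrations (0.5% DMSO final) for 72 h at 37 °C, 5% CO2. MTT added at 1 mg/mL final in complete media for 2 h, formazan dissolved in DMSO, absorbance read at 570 nm. 6–8 repeats per treatment; IC50 from concentration–response fit.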

MDA-MB-231 [1] = test: Antiproliferative activity against human MDA-MB-231 cells assessed as cell growth inhibition measured after 72 hrs by MTT assay; assay type: functional, cell-based; conditions: MDA-MB-231, 72 h; in short: as §1
[2] = target: T1, 26S proteasome non-ATPase regulatory subunit 10 (Homo sapiens) (UniProt O75832); test: Binding affinity to gankyrin (unknown origin) assessed as change in melting temperature at 300 uM by SYPRO orange staining based thermal shift assay
T1 sequence (whole entry): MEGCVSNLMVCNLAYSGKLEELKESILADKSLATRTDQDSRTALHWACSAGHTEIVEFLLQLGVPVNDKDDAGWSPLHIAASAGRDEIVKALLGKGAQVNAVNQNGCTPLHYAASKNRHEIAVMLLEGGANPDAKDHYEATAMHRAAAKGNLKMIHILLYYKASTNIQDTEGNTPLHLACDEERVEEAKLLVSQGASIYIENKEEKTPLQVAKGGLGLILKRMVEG

MDA-MB-231 [3] = test: Antitumor activity in human MDA-MB-231 cells cultured as 3D spheroids assessed as fold decrease in spheroid volume at 2.30 uM measured up to 15 days by inverted microscopic analysis; assay type: functional; conditions: dose 2.3 µM; time <= 15 day
In short: (§2)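 Spheroids formed from 2000 cells/well in ultra-low attachment U-bottom wells over 3 days, then given a single dose on day 3. Half the media was replenished every 3 days. Transmitted-light images were taken through day 15, and spheroid volume was computed from images and expressed as fold-difference. Mean ± SD, n = 8; unpaired t-test.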

[4] = target: T1, 26S proteasome non-ATPase regulatory subunit 10 (Homo sapiens); test: Binding affinity to gankyrin (unknown origin) expressed in Escherichia coli BL21 (DE3) expression system assessed as decrease in thermal denaturation at 1.5 uM measured at 5 to 90 degreeC by circular dichroism spectropolarimeter analysis
In short: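 Recombinant His-tagged gankyrin expressed in E. coli BL21(DE3) Codon+RIL (IPTG 1 mM, 25 °C, ~5 h) and purified by Ni2+-IMAC. Thermal denaturation followed by CD at 217 nm over 5–90 °C with compound at 1.5 μM.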

MDA-MB-231 [5] = test: Inhibition of colony formation in human MDA-MB-231 cells at 1.15 uM incubated for 48 hrs followed by replacement of fresh media every alternative day measured after 7 days by crystal violet staining based clonogenic assay relative to control; values are per cent of control; conditions: MDA-MB-231, 216 h
MDA-MB-231 [6] = test: Antitumor activity against human MDA-MB-231 cells tumor spheroids assessed as decrease in live cells by measuring green fluorescence intensity at 1.15 to 2.30 uM measured at 15 days by calcein AM staining based fluorescence microscopic analysis; assay type: functional, cell-based; conditions: dose 1.15-2.3 µM, time 15.0 day
In short: (§3)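 Live/dead staining of 3D spheroids at day 15 after single-dose treatment: media replaced by kit reagent with calcein AM (live, green) and EthD-III (dead, red), 30 min in dark at room temperature, imaged at 4X by fluorescence microscopy. Mean ± SD, n = 4; unpaired Student's t-test.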

MDA-MB-231 [7] = test: Antitumor activity against human MDA-MB-231 cells tumor spheroids assessed as increase in dead cells by measuring red fluorescence intensity at 1.15 to 2.30 uM measured at 15 days by EthD-III staining based fluorescence microscopic analysis; assay type: functional, cell-based; conditions: dose 1.15-2.3 µM, time 15.0 day; in short: as §3
MDA-MB-231 [8] = test: Antitumor activity in human MDA-MB-231 cells cultured as 3D spheroids assessed as fold decrease in spheroid volume at 1.15 uM measured up to 15 days by inverted microscopic analysis; assay type: functional; conditions: time <= 15 day; in short: as §2
MDA-MB-231 [9] = test: Inhibition of gankyrin-proteasome protein-protein interaction in human MDA-MB-231 cells assessed as increase in Rb level at 0.30 to 2.50 uM measured after 48 hrs by Western blotting analysis; assay type: cell-based; conditions: dose 0.3-2.5 µM
In short: (§4)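 Cells in 10 cm dishes treated with varying concentrations (0.5% DMSO final) or DMSO only for 48 h. Lysed in RIPA with protease/phosphatase inhibitors on ice for 60 min. 15 μg protein resolved under reducing conditions, transferred to PVDF, and probed for p53, phospho-p53 S6/S15, Rb, gankyrin and cyclophilin. Detection by HRP-secondary ECL.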

[10] = target: T1, 26S proteasome non-ATPase regulatory subunit 10 (Homo sapiens); test: Binding affinity to gankyrin (unknown origin) expressed in Escherichia coli BL21 (DE3) expression system assessed as formation of white precipitation of the compound at 1.5 uM
[11] = Cytotoxicity against HEK293 cells assessed as cell growth inhibition measured after 72 hrs by MTT assay; assay type: toxicity, cell-based; conditions: human; in short: as §1
[12] = Antiproliferative activity against human HuH-6 cells assessed as cell growth inhibition measured after 72 hrs by MTT assay; assay type: functional, cell-based; conditions: HuH-6, 72 h; in short: as §1
[13] = Metabolic stability in human liver microsomes assessed as compound remaining preincubated for 10 mins followed by NADPH addition measured after 60 mins by HPLC analysis; assay type: ADME, Microsome; conditions: read-out: Stability
MDA-MB-231 [14] = test: Antitumor activity against human MDA-MB-231 cells tumor spheroids assessed as increase in dead cells by measuring red fluorescence intensity at 1 to 2 uM measured at 15 days by EthD-III staining based fluorescence microscopic analysis; assay type: functional, cell-based; conditions: dose 1-2 µM, time 15.0 day; in short: as §3
HuH-6 [15] = test: Inhibition of gankyrin-proteasome protein-protein interaction in human HuH-6 cells assessed as increase in p53 level at 0.12 to 1 uM measured after 48 hrs by Western blotting analysis; assay type: cell-based; conditions: dose 0.12-1 µM; in short: as §4
MDA-MB-231 [16] = test: Induction of cell cycle arrest in human MDA-MB-231 cells assessed as increase in cell accumulation at G0/G1 phase at 2 uM measured after 72 hrs by propidium iodide staining based flow cytometry analysis; assay type: functional
In short: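 Cells in 10 cm dishes treated for 72 h (0.1% DMSO final; DMSO-only control). Harvested in cold PBS, fixed in 70% ethanol at −20 °C overnight, stained with PI for 40 min at 37 °C, then analysed by flow/imaging cytometry for G0/G1, S and G2/M fractions. Mean ± SD, n = 3.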

MDA-MB-231 [17] = test: Induction of cell cycle arrest in human MDA-MB-231 cells at 2 uM measured after 72 hrs by propidium iodide staining based flow cytometry analysis
MDA-MB-231 [18] = test: Antitumor activity in human MDA-MB-231 cells cultured as 3D spheroids assessed as fold decrease in spheroid volume at 1 uM measured up to 15 days by inverted microscopic analysis; assay type: functional; conditions: time <= 15 day; in short: as §2
MDA-MB-231 [19] = test: Antitumor activity against human MDA-MB-231 cells tumor spheroids assessed as decrease in live cells by measuring green fluorescence intensity at 1 to 2 uM measured at 15 days by calcein AM staining based fluorescence microscopic analysis; assay type: functional, cell-based; conditions: dose 1-2 µM, time 15.0 day; in short: as §3
MDA-MB-231 [20] = test: Antitumor activity in human MDA-MB-231 cells cultured as 3D spheroids assessed as fold decrease in spheroid volume at 2 uM measured up to 15 days by inverted microscopic analysis; assay type: functional; conditions: time <= 15 day; in short: as §2
MDA-MB-231 [21] = test: Inhibition of gankyrin-proteasome protein-protein interaction in human MDA-MB-231 cells assessed as increase in Rb level at 0.25 to 2 uM measured after 48 hrs by Western blotting analysis; assay type: cell-based; conditions: dose 0.25-2 µM; in short: as §4
HuH-6 [22] = test: Inhibition of gankyrin-proteasome protein-protein interaction in human HuH-6 cells assessed as increase in Rb level at 0.12 to 1 uM measured after 48 hrs by Western blotting analysis; assay type: cell-based; conditions: dose 0.12-1 µM; in short: as §4
[23] = target: T1, 26S proteasome non-ATPase regulatory subunit 10 (Homo sapiens); test: Binding affinity to gankyrin in human MDA-MB-231 cells assessed as decrease in thermal stability at 2 uM incubated for 48 hrs followed by heat treatment at 50 to 65 degreeC by CETSA; assay type: cell-based
In short: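 CETSA: cells treated with compound for 48 h, then heated across a temperature range. Soluble gankyrin was detected by western blot and melt curves were constructed. Mean ± SD, n = 3.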

MDA-MB-231 [24] = test: Inhibition of colony formation in human MDA-MB-231 cells at 2 uM incubated for 48 hrs followed by replacement of fresh media every alternative day measured after 7 days by crystal violet staining based clonogenic assay relative to control; values are per cent of control; conditions: MDA-MB-231, 216 h

| SMILES | IC50 (A549) [µM] | IC50 (MDA-MB-231 [1]) [µM] | also measured |
| --- | --- | --- | --- |
| COC(=O)c1ccc(-n2cc(CCCn3nnc(-c4ccc(C)cc4)n3)nn2)cc1 | > 100 | 36.5 | – |
| COC(=O)c1ccc(-c2nnc(CCCOS(=O)(=O)c3ccc(C)cc3)o2)cc1 | > 100 | > 100 | – |
| COC(=O)c1ccc(-n2cc(CCCC(=O)NS(=O)(=O)c3ccc(C)cc3)nn2)cc1 | > 100 | > 100 | – |
| COC(=O)c1ccc(-n2cc(CCCNC(=S)c3ccc(C)cc3)nn2)cc1 | > 100 | 82.4 | – |
| COC(=O)c1ccc(-n2cc(CCCNC(=O)c3ccc(C)cc3)nn2)cc1 | > 100 | > 100 | – |
| COC(=O)c1ccc(-c2nnn(CCCOS(=O)(=O)c3ccc(C)cc3)n2)cc1 | > 100 | > 100 | – |
| COC(=O)c1ccc(-c2cn(CCCOS(=O)(=O)c3ccc(C)cc3)nn2)cc1 | > 100 | 39.1 | – |

Now those with a lower IC50 (A549), led by results:

| IC50 (A549) [µM] | IC50 (MDA-MB-231 [1]) [µM] | SMILES | also measured |
| --- | --- | --- | --- |
| 7.9 | 8.1 | COC(=O)c1ccc(-n2cc(CCCC(=S)Nc3ccc(C)cc3)nn2)cc1 | – |
| 50 | > 100 | COC(=O)c1ccc(-c2cn(CCCC(=S)Nc3ccc(C)cc3)nn2)cc1 | – |
| 25 | 2.3 | Cc1ccc(NC(=O)CCCn2cc(-c3ccc(C(F)(F)F)cc3)nn2)cc1 | Activity [2]: Active; fold change (FC) (MDA-MB-231 [3]): 3.1; Activity [4]: Active; growth, % of control at 1.15 µM (MDA-MB-231 [5]): 75.3%; Activity (MDA-MB-231 [6]): Active; Activity (MDA-MB-231 [7]): Active; fold change (FC) (MDA-MB-231 [8]): 2.6; Activity (MDA-MB-231 [9]): Active; Activity [10]: Active; IC50 at 72 h [11]: > 100 µM; IC50 [12]: 3.1 µM; remaining at 1 h [13]: 84% |
| 36.4 | 11.6 | COC(=O)c1ccc(-n2cc(CCCNC(=O)Nc3ccc(C)cc3)nn2)cc1 | – |
| 65.1 | 21.5 | COC(=O)c1ccc(-n2cc(CCCc3nnc(-c4ccc(C)cc4)o3)nn2)cc1 | – |
| 19.1 | 2 | O=C(CCCn1cc(-c2ccc(C(F)(F)F)cc2)nn1)Nc1ccc(-c2ccccc2)cc1 | Activity [2]: Active; Activity [4]: Active; Activity (MDA-MB-231 [14]): Active; Activity (HuH-6 [15]): Active; Activity (MDA-MB-231 [16]): Active; Activity (MDA-MB-231 [17]): Active; fold change (FC) (MDA-MB-231 [18]): 2.3; Activity (MDA-MB-231 [19]): Active; fold change (FC) (MDA-MB-231 [20]): 3.2; Activity (MDA-MB-231 [21]): Active; Activity (HuH-6 [22]): Active; Activity [23]: Active; IC50 at 72 h [11]: > 100 µM; IC50 [12]: 1.1 µM; growth, % of control at 2 µM (MDA-MB-231 [24]): 46.3%; remaining at 1 h [13]: 60% |
| 46.5 | > 100 | COC(=O)c1ccc(-n2cc(CCCNC(=S)Nc3ccc(C)cc3)nn2)cc1 | – |
